Key:
Phosphotransferase = molecular target: T1, Phosphotransferase (Trypanosoma cruzi, UniProt Q8ST54); assay: Inhibitory activity against Trypanosoma cruzi hexokinase
T1 sequence (Q8ST54 whole entry): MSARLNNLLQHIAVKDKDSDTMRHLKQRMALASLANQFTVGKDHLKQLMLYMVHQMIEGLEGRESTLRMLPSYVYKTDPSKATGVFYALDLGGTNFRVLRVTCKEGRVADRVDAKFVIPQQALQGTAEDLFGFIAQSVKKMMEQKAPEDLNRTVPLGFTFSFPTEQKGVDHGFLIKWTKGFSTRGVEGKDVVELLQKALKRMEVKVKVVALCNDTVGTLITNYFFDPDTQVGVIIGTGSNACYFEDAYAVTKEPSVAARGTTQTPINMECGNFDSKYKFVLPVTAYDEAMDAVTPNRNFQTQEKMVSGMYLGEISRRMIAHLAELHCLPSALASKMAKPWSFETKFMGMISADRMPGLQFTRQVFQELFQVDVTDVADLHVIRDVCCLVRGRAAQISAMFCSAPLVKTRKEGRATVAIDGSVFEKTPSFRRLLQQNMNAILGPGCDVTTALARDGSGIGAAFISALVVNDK
Method in brief: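 Native glycosomal T. cruzi hexokinase, purified by a previously described procedure. Activity was followed as NADPH formation at 340 nm, coupled to D-glucose-6-phosphate dehydrogenase. Inhibition was reported as IC50.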

[1] = molecular target: farnesyl pyrophosphate synthase (Leishmania major); assay: Inhibitory activity against FPPS in Leishmania major

IC50 [1] [µM] | SMILES | IC50 (Phosphotransferase) [µM]
– | O=P(O)(O)C(CN[C@@H](CO)c1ccccc1)P(=O)(O)O | > 300
– | C[C@H](NC(P(=O)(O)O)P(=O)(O)O)c1cccc2ccccc12 [(Bis-phosphono-methyl)-((S)-1-naphthalen-1-yl-ethyl)-ammonium] | > 300
– | CCCNC(P(=O)(O)O)P(=O)(O)O [propylaminomethylene-1,1-bisphosphonate] | > 300
11 | O=P(O)(O)C(Cc1cccc(-c2ccccc2)c1)S(=O)(=O)O (stereo not given) [2-biphenyl-3-yl-1-phosphono-ethanesulfonic acid] | –
– | O=P(O)(O)C(NC1CC1)P(=O)(O)O [(cyclopropylamino-phosphono-methyl)-phosphonic acid] | > 300

From BindingDB's records for doi:10.1021/jm0582625 (University of Illinois At Urbana-Champaign, 2006)
